Bioassay records: PubChem BioAssay, several laboratories
Sampled rows, rich in hits. Any-hit rate of the full collection: about 2.5%.
MC4R antagonist: MC4R antagonists of cAMP signaling, primary screen, cell-based, TR-FRET, antagonist arm of biased-ligand search. MC4R-expressing cells, MTII-stimulated cAMP, LANCE TR-FRET. Melanocortin receptor 4 (Homo sapiens), P32245. AID 540295, 2011. hit rate 0.48% among 360,000. inhibition, % at 6.5 µM;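 active = inhibition above its plate's cutoff, the mean of tested wells on that plate plus 3 SD, cut at about 29% in these data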
Target sequence (P32245 whole entry, looked up): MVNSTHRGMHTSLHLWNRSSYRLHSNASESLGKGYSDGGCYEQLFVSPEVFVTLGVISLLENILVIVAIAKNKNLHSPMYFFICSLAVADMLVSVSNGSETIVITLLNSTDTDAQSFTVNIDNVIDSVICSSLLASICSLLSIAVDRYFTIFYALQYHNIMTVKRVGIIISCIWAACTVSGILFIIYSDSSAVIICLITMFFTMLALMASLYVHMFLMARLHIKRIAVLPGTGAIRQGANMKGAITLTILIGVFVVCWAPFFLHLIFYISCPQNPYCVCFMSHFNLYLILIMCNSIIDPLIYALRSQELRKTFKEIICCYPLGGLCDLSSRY
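System: U2OS-MC4R stable cell line; Technique: Eu-cAMP/anti-cAMP TR-FRET, emission 671 nm; Repeats: single well per compound; Also added: Melanotan II; Dosing: one concentration, 6.5 µM nominal; Schedule: 30-min compound, 1-h challenge, 1-h detection, room temperature.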
TbMetRS inhib: T. brucei MetRS inhibitors, primary screen, biochemical, luminescence | methionyl-tRNA synthetase (Trypanosoma brucei brucei) | purified T. brucei MetRS, ATP depletion, Kinase-Glo luminescence | inhibition, % at 11.9 µM | hit rate 0.4% among 360,000 | AID 624268, 2012;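 active = inhibition above a per-plate cutoff of the control wells' mean inhibition plus 3 SD, cut at about 5.5% in these data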
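Assay system: T. brucei methionyl-tRNA synthetase, purified | Medium: HEPES buffer with MgCl2, KCl, DTT, spermine, BSA, pyrophosphatase | Compound: 11.9 µM single point | Incubation: 15 min enzyme-compound preincubation, 2 h reaction, 10 min detection, 25 °C | Measured by: Kinase-Glo luciferase luminescence reporting remaining unconsumed ATP | Measure: % inhibition normalized to control-well medians | Replication: Singlicate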
Bfl-1 A1 inh: caspase 3/7 activation in MEF A1-2A-BIM cells, primary screen, A1 inhibitor project, cell-based, luminescence, HTS; Caspase-Glo 3/7 luminescence, 3 h; percent of clofoctol response, vehicle zero; caspase activation, % (no concentration beside the values); hit rate 0.066% among 330,000; AID 2462, 2010;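 active = over half of replicate activation scores above 10%, or exactly half above 10 with the replicate mean above 10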
MC4R barr agon: MC4R agonists recruiting beta-arrestin, primary screen, cell-based, luminescence, agonist arm of biased-ligand search; Melanocortin receptor 4 (Homo sapiens), P32245; U2OS MC4R beta-arrestin complementation; percent of melanotan II response, DMSO zero; activation, % at 8.9 µM; hit rate 0.98% among 360,000; AID 540308, 2011;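 active = activation above a per-plate cutoff, the mean activation of sample wells on that plate plus 3 SD, cut at about 8% in these data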
NALP3 yeast inh: NALP3 inflammasome inhibitors in reconstituted yeast, primary screen, luminescence, uHTS | Yeast reconstituted NLRP3/ASC/caspase-1, beta-gal luminescence, 24 h | inhibition, % at 10 µM | hit rate 0.39% among 330,000;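 active = inhibition of 50% or more; inactive = inhibition below 50%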
NALP1 inh: NALP1 inflammasome inhibitors in reconstituted yeast, colorimetric, S. cerevisiae, triplicate retest. S. cerevisiae NALP1/ASC/caspase-1 growth, X-gal OD620, 72 h. inhibition, % at 10 µM. hit rate 0.61% among 280,000. AID 2071, 2009; in the data active = inhibition mostly above about 24%, no sharp cut-off; inactive = mostly below about 32%
Each line names hits and unclear results; the compound was inactive in the other large screens.

CCOC(=O)c1c(C)n(OCc2ccccc2)c2ccc3nonc3c12	MC4R barr agon 8.8
CCc1cc(C(=O)Nc2cc(S(=O)(=O)N(CC)CC)ccc2N2CCN(C)CC2)sc1C	none (no result: NALP1 inh)
COc1cc(/C=C(/C#N)C(=O)NCCc2c[nH]c3ccccc23)ccc1OCc1ccccc1F	Bfl-1 A1 inh 9.4
CCc1nnc(NS(=O)(=O)c2ccc(NC(=O)c3cc(Cl)ccc3Cl)cc2)s1	NALP1 inh 39
NNC(=O)C1C(O)CCC2CN3CCc4c([nH]c5ccccc45)C3CC21 (centres undefined)	none (no result: Bfl-1 A1 inh, NALP3 yeast inh, NALP1 inh)
Cc1cccc(-n2nnnc2SCC(=O)c2cc(C)n(CC3CCCO3)c2C)c1 (centres undefined)	none
N#Cc1nc(COc2ccc(Cl)cc2)oc1N1CCCCCC1	none
Cc1c(C(=O)OC2CCC(C)CC2)[nH]c2c1C(=O)CCC2 (centres undefined)	none
CC1C(=O)N(Cc2cn(CCC3OCCO3)nn2)CCS(=O)(=O)N1Cc1ccc(-c2ccc(F)nc2)cc1 (centres undefined)	none (no result: Bfl-1 A1 inh, NALP3 yeast inh, NALP1 inh)
CCOC(=O)c1ccc(N/C=C\C(=O)c2cccc(OC)c2)cc1	MC4R barr agon 9.4
CCN(CC)c1ccc2c(-c3ccc(S(=O)(=O)O)cc3S(=O)(=O)[O-])c3ccc(=[N+](CC)CC)cc-3oc2c1	MC4R antagonist 50
N#Cc1ccc2sn(-c3ccccc3)c(=O)c2c1	none (no result: Bfl-1 A1 inh, NALP3 yeast inh, NALP1 inh)
CCOc1ccc(S(=O)(=O)Nc2cccc(N(C)S(C)(=O)=O)c2)cc1	NALP1 inh 41.7
CC(C)c1cccc(-c2ccc3c(c2)S(=O)(=O)c2cccc(C(=O)NC4CCCC4)c2C3=O)c1	Bfl-1 A1 inh 7.3 (no result: NALP1 inh)
COC(=O)C1CN(C(=O)COc2ccc(Cl)cc2C)c2ccccc2O1 (centres undefined)	none
CC(C)c1nc(C(=O)N2CCc3c([nH]c4ccccc34)C2c2ccccn2)cs1 (centres undefined)	MC4R barr agon 9.0
O=C(Cn1cnc2c(nnn2Cc2ccccc2F)c1=O)OCc1ccccc1	NALP1 inh 26
CC(=O)/C(=N\Nc1ccccc1)Oc1ccc(Br)cc1	none (no result: NALP1 inh)
CCN(CC)CCN1C(=O)/C(=C\c2ccc(Cl)c([N+](=O)[O-])c2)SC1=Nc1ccc(OC)cc1	NALP1 inh 44
CN1/C(=C/C(=O)CSc2ccccc2C(=O)O)C(C)(C)c2ccccc21	NALP1 inh 45
CCN1CCN(CCCNC(=O)Cn2cc3c(n2)CCCC3)CC1	NALP1 inh 43.8
Cc1ccc(NC(=O)CC(=O)Nc2ccc(C)c(C)c2)cc1C	none
CCOc1ccc(C(=O)Nc2ccc3c(c2)OCO3)cc1OCC	none
CCc1cc2cccc(C)c2nc1SCC(=O)NC1CCCC1	none
CS(=O)(=O)/C(C#N)=C\c1cnc(S(=O)(=O)c2ccccc2)s1	none (no result: MC4R antagonist, TbMetRS inhib, MC4R barr agon)
OC(CN1CCCCC1)Cn1c2ccc(Cl)cc2c2cc(Cl)ccc21 (centres undefined)	NALP1 inh 49
Cc1cc(C)c(C)c(OCC(=O)N2CCOCC2)c1	NALP1 inh 44
CC(=O)Nc1ccc(NC(=O)Cc2ccc(-c3ccccc3)cc2)cc1	none
CC(=O)Nc1ccc(N=Nc2ccccc2)cc1	none
Cc1cc(C)nc(NN2C(=O)/C(=C/c3ccc(O)cc3)SC2=S)n1	none
Cc1ccc(NC(=O)NCCCc2ccccc2)cc1	none
CCn1c2c(c(=N)c3c1CCC3)CCCC2	none
O=C(O)c1cccnc1C(=O)c1ccccc1	none (no result: NALP1 inh)
CSc1ccccc1OCc1cc(C(=O)NCC(C)Oc2cccnc2)no1 (centres undefined)	none (no result: Bfl-1 A1 inh, NALP3 yeast inh, NALP1 inh)
O=C(CN1C(=O)COc2ccccc21)NCCCN1CCN(c2ccccc2F)CC1	none
CCCOc1ccccc1NC(=O)/C=C/C(N)=O	NALP1 inh 59
COC(=O)C1=C(C)N(Cc2ccccc2)C(=NCCc2c[nH]c3ccccc23)N[C@H]1c1cccc(F)c1	MC4R barr agon 8.2 (no result: NALP1 inh)
